Experimental data reported in paper PMC10084868 (International Journal of Nanomedicine, 2023).

Tests used:
[1] = humans; cited from earlier work
[2] = powdered drugs, reported previously; cited from earlier work
zebrafish haematopoiesis = test: Haemoglobin; assay type: in vivo; details: zebrafish embryos; F1 starting from 0.4 µg/mL; haemoglobin staining and video
Outline: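 Shield-stage embryos were exposed to the formulation at 0.4 µg/mL and raised to the 20-somite stage, then given 0.003% (final) phenylthiourea to block pigmentation. They were then rinsed and fixed in 4% paraformaldehyde.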

SMILES	increase of bioavailability of CUR with concomitant PP vs CUR alone [1]	dissolution rate (release) of powdered drug [2]	effect on blood circulation / haematopoiesis (zebrafish haematopoiesis)
COc1cc(/C=C/C(=O)CC(=O)/C=C/c2ccc(O)c(OC)c2)ccc1O [CUR, Curcumin]	2000%	less than 20%	did not affect haematopoiesis
O=C(/C=C/C=C/c1ccc2c(c1)OCO2)N1CCCCC1 [PP, Piperine]		less than 20%	did not affect haematopoiesis
